Calls of active or inactive are those of the source. The calls are words filed in the database; no cut-off is given here.

Series [1] has as its system Mus musculus. The experiment in a line: Neurotoxicity against Mus musculus C57BL/6 (mouse) assessed as tonic paralysis at 500 pmol, icv. The format is toxicity, organism-based. Particulars: in vivo, icv_or_intrathecal. The method, boiled down:
(§1)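 Female C57BL/6 mice (~20 g) lightly anesthetized with diethylether. 5 µl of sample in BSA solution injected into the left cerebral ventricle. Posture, behavior and neurotoxic signs observed; n = 2.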

The test system of series [2] is Mus musculus. Nature of the series: Neurotoxicity against Mus musculus C57BL/6 (mouse) assessed as convulsion at 500 pmol, icv. The format is toxicity, organism-based. Particulars: in vivo, icv_or_intrathecal. The essentials: as §1
Series [3] has as its system Mus musculus. Nature of the series: Neurotoxicity against Mus musculus C57BL/6 (mouse) assessed as respiratory paralysis at 500 pmol, icv. The format is toxicity, organism-based. Particulars: in vivo, icv_or_intrathecal. The essentials: as §1
Series [4] relates to Mus musculus. Nature of the series: Neurotoxicity against Mus musculus C57BL/6 (mouse) assessed as tonic paralysis at 500 pmol, icv measured after 4 hr. Type of series: toxicity, organism-based. Particulars: in vivo, icv_or_intrathecal.
Series [5] is described as follows: Inhibition of transient A type potassium channel IK(A) in Periplaneta americana (American cockroach) DUM neurons assessed as effect on voltage-dependent activation at 330 nM measured at holding potential -90 mV depolarized to +40 mV with 100 ms increments after 10 min by whole cell patch clamp …. Background: Patch clamp records ionic current or voltage across a cell membrane.

Series [6] relates to Mus musculus. The experiment in a line: Neurotoxicity against Mus musculus C57BL/6 (mouse) assessed as extension of toes at 500 pmol, icv. The format is toxicity, organism-based. The conditions noted are these: in vivo, icv_or_intrathecal. The method, boiled down: as §1
Series [7] has as its target Voltage-gated sodium channel Nav1 alpha subunit (Periplaneta americana) (UniProt D0E0C1). Nature of the series: Inhibition of Nav channel in Periplaneta americana (American cockroach) DUM neurons assessed as effect on voltage-dependent activation at 330 nM measured at holding potential -90 mV depolarised to +70 mV with 10 mV increments for 10 min by whole cell patch clamp assay. The method, boiled down: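 Whole-cell voltage clamp of TTX-sensitive Na+ current in DUM neurons isolated from adult cockroaches and kept no longer than 24 h at 30°C. Bath (mM): NaCl 80, CsCl 5, CaCl2 1.8, TEA-Cl 50, 4-AP 5, HEPES 10, NiCl2 0.1, CdCl2 1, pH 7.4. Vh -90 mV; test pulse to -10 mV, or steps to +70 mV in 10-mV increments at 0.1 Hz. P-P/4 leak subtraction; 20–23°C.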

In series [8] the target is Voltage-dependent calcium channel alpha-1 subunit (Blattella germanica) (UniProt O18323). The experiment in a line: Inhibition of voltage-gated calcium channel Cav-mediated fast-transient current in Periplaneta americana (American cockroach) DUM neurons assessed as effect on voltage-dependent activation at 25 nM measured at holding potential -80 mV in 10 mV increments depolarized to +40 mV after 10 min by whole cell patch clamp assay in presence of CdCl2. The essentials:
(§2)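 BK(Ca) current in DUM neurons with 5 mM 4-AP in the bath. Toxin perfused for 10 min or to equilibrium; then 1 mM CdCl2 plus 30 nM ChTx added, and the residual current subtracted. 100-ms steps from Vh -80 mV to +30 mV, or to +40 mV in 10-mV increments for I–V. Peak (fast-transient) and 100-ms (late) amplitudes measured. IC50 from logistic fit; n = 3–6.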

A short description of series [9]: Reversible inhibition of Potassium channel Kv in Periplaneta americana (American cockroach) DUM neurons at 330 nM measured at holding potential -90 mV depolarized to +30 mV after 10 min by whole cell patch clamp assay relative to control.
Series [10] relates to Mus musculus. Nature of the series: Neurotoxicity against Mus musculus C57BL/6 (mouse) assessed as ataxia at 500 pmol, icv. The format is toxicity, organism-based. Particulars: in vivo, icv_or_intrathecal. The essentials:
as §1

For series [11], the target named is Voltage-dependent calcium channel alpha-1 subunit (Blattella germanica) (UniProt O18323). Nature of the series: Inhibition of high voltage activated Cav channel in Periplaneta americana (American cockroach) DUM neurons assessed as effect on voltage-dependent activation at 330 nM measured at holding potential -90 mV depolarized to +70 mV with 10 mV increments after 10 min by whole cell patch clamp assay. The method, boiled down:
(§3)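 Ba2+ currents through M-LVA and HVA Cav channels recorded by whole-cell clamp in cockroach DUM neurons at 20–23°C. Toxin applied for 10 min via a perfusion needle. Peak IBa measured relative to control. For activation, steps from Vh -90 mV to +70 mV in 10-mV increments at 0.1 Hz. P-P/4 leak subtraction; n = 3.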

The test system of series [12] is Mus musculus. Nature of the series: Neurotoxicity against Mus musculus C57BL/6 (mouse) assessed as cyanosis at 500 pmol, icv measured after 4 hr. The conditions noted are these: in vivo, icv_or_intrathecal. Type of series: toxicity, organism-based.
A short description of series [13]: Inhibition of transient A type potassium channel IK(A) in Periplaneta americana (American cockroach) DUM neurons at 330 nM measured at holding potential -90 mV depolarized to +30 mV after 10 min by whole cell patch clamp assay in presence of CdCl2 and ChTx.
Series [14] has as its target Voltage-dependent calcium channel alpha-1 subunit (Blattella germanica) (UniProt O18323). The experiment in a line: Inhibition of voltage-gated calcium channel Cav-mediated late-sustained current in Periplaneta americana (American cockroach) DUM neurons assessed as effect on voltage-dependent activation at 25 nM measured at holding potential -80 mV in 10 mV increments depolarized to +40 mV after 10 min by whole cell patch clamp assay in presence of CdCl2.

Series [15] in a line: Inhibition of delayed rectifier potassium channel IK(DR) in Periplaneta americana (American cockroach) DUM neurons at 330 nM measured at holding potential -90 mV depolarized to +30 mV after 10 min by whole cell voltage clamp assay in presence of CdCl2 and ChTx relative to control.
A short description of series [16]: Inhibition of delayed rectifier potassium channel IK(DR) in Periplaneta americana (American cockroach) DUM neurons assessed as effect on voltage-dependent activation at 330 nM measured at holding potential -90 mV depolarized to +40 mV with 100 ms increments after 10 min by whole cell voltage clamp ….
In series [17] the target is Voltage-dependent calcium channel alpha-1 subunit (Blattella germanica) (UniProt O18323). The experiment in a line: Inhibition of voltage-gated calcium channel Cav-mediated fast-transient current in Periplaneta americana (American cockroach) DUM neurons assessed as measured at holding potential -80 mV depolarized to +40 mV after 10 min by whole cell patch clamp assay in presence of CdCl2. The method, boiled down: as §2

For series [18], the system named is Gryllus bimaculatus. The experiment in a line: Neurotoxicity against third-instar nymph stage of Gryllus bimaculatus (cricket) assessed as paralysis at 1.1 nmol/g measured within 5 min. The format is functional, organism-based.
Series [19] deals with Voltage-dependent calcium channel alpha-1 subunit (Blattella germanica) (UniProt O18323). The experiment in a line: Inhibition of mid-low voltage activated Cav channel in Periplaneta americana (American cockroach) DUM neurons assessed as effect on voltage-dependent activation at 330 nM measured at holding potential -90 mV depolarized to +70 mV with 10 mV increments after 10 min by whole cell patch clamp assay. The essentials: as §3

Series [20] deals with Mus musculus. Nature of the series: Neurotoxicity against Mus musculus C57BL/6 (mouse) assessed as cyanosis at 500 pmol, icv. Type of series: toxicity, organism-based. The conditions noted are these: in vivo, icv_or_intrathecal. The method, boiled down:
as §1

The target in series [21] is Voltage-dependent calcium channel alpha-1 subunit (Blattella germanica) (UniProt O18323). The experiment in a line: Inhibition of voltage-gated calcium channel Cav-mediated late-sustained current in Periplaneta americana (American cockroach) DUM neurons assessed as measured at holding potential -80 mV depolarized to +40 mV after 10 min by whole cell patch clamp assay in presence of CdCl2. The method, boiled down:
as §2

The subject of series [22] is Gryllus bimaculatus. The experiment in a line: Neurotoxicity against third-instar nymph stage of Gryllus bimaculatus (cricket) assessed as mortality at 1.1 nmol/g measured at 15 min. Type of series: functional, organism-based.
The test system of series [23] is Mus musculus. The experiment in a line: Neurotoxicity against Mus musculus C57BL/6 (mouse) assessed as extension of leg at 500 pmol, icv. Type of series: toxicity, organism-based. The conditions noted are these: in vivo, icv_or_intrathecal. The essentials:
as §1

Series [24] relates to Mus musculus. Nature of the series: Neurotoxicity against Mus musculus C57BL/6 (mouse) assessed as tail erection at 500 pmol, icv. Type of series: toxicity, organism-based. Particulars: in vivo, icv_or_intrathecal. The essentials:
as §1

Sequence of Voltage-dependent calcium channel alpha-1 subunit (Blattella germanica) (O18323 as listed by the source): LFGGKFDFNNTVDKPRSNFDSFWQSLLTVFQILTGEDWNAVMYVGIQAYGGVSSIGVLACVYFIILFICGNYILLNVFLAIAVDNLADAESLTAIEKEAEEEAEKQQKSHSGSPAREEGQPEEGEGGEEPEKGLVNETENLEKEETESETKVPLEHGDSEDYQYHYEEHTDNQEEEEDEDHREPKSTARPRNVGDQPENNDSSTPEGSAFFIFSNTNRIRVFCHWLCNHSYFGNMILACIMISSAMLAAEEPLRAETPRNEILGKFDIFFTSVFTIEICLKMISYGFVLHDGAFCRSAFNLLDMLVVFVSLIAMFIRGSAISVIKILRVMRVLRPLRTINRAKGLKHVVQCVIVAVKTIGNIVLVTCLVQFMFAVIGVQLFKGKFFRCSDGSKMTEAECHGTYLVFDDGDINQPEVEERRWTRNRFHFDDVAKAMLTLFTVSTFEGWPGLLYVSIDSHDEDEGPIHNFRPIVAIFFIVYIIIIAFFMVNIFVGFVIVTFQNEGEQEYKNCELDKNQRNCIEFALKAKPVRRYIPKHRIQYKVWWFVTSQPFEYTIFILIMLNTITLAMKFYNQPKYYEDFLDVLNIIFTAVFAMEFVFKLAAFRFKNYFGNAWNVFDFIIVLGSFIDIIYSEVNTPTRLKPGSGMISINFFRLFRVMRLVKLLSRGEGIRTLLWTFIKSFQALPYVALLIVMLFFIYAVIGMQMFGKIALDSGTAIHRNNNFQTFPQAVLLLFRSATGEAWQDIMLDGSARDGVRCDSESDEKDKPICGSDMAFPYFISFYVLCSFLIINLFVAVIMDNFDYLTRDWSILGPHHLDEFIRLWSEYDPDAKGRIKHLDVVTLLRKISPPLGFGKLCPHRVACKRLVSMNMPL
Sequence of Voltage-gated sodium channel Nav1 alpha subunit (Periplaneta americana) (D0E0C1 as listed by the source): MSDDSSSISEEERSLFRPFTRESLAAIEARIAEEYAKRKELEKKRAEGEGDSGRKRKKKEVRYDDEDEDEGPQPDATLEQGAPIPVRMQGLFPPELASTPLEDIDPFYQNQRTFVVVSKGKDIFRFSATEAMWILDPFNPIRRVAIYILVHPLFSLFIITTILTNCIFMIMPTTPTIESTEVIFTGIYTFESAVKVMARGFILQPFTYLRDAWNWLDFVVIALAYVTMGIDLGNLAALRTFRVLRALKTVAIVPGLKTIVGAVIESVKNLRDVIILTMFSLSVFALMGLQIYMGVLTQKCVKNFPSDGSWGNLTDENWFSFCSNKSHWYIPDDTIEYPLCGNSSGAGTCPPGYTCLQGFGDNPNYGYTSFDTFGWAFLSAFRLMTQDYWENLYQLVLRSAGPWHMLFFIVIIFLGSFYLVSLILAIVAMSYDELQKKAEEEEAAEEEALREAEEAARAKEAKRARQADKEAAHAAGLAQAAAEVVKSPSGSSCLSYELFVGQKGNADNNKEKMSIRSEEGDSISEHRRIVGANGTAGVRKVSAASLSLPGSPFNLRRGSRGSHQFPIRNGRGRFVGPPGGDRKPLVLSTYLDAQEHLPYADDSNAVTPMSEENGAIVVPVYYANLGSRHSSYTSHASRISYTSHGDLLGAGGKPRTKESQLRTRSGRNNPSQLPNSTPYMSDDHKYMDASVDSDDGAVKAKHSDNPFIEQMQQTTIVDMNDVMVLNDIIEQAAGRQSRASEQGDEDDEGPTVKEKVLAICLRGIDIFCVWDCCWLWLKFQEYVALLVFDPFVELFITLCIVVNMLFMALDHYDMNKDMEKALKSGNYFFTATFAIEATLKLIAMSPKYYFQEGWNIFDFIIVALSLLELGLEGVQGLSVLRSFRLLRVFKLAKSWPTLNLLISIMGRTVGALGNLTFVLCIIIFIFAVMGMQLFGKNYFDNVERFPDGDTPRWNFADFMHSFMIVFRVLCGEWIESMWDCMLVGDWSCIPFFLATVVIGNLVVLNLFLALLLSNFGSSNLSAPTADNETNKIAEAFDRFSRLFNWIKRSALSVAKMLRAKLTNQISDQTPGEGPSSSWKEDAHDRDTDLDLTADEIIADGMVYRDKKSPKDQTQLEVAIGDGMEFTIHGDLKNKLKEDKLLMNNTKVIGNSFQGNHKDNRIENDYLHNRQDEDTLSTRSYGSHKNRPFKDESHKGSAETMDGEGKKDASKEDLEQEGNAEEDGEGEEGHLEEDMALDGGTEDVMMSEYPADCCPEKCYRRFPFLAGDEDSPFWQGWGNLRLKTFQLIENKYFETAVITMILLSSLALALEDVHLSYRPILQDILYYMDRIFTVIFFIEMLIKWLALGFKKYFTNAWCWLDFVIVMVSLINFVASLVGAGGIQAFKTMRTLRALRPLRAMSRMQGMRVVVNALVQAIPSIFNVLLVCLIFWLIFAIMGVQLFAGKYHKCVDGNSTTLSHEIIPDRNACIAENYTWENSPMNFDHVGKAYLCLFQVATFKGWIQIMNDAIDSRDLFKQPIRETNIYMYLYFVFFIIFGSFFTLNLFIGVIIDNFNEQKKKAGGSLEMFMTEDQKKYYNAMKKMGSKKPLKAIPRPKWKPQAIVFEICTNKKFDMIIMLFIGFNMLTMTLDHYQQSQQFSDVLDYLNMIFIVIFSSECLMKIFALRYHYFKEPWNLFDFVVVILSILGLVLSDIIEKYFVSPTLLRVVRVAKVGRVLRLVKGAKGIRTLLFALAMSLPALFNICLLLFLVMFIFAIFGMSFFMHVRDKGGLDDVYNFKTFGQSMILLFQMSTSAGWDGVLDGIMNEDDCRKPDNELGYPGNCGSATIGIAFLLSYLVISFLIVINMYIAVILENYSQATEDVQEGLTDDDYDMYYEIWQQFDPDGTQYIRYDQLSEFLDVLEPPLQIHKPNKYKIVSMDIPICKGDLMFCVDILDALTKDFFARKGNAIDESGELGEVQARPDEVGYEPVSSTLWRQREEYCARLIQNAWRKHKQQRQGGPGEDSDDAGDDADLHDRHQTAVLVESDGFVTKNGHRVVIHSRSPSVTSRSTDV

As for `CSCC[C@@H]1NC(=O)[C@H](CCCCN)NC(=O)[C@H](Cc2ccccc2)NC(=O)[C@H](CCC(N)=O)NC(=O)[C@@H](NC(=O)[C@@H](N)Cc2ccc(O)cc2)CSSC[C@@H]2NC(=O)[C@@H]3CSSC[C@@H](C(=O)N[C@@H](CCCCN)C(=O)N[C@@H](CC(C)C)C(=O)N[C@@H](CC(N)=O)C(=O)N[C@@H](CC(C)C)C(=O)O)NC(=O)[C@H](Cc4c[nH]c5ccccc45)NC(=O)[C@H](CC(C)C)NC(=O)[C@H](CCCNC(=N)N)NC(=O)[C@H](CSSC[C@H](NC(=O)[C@H]([C@@H](C)O)NC(=O)[C@H](Cc4c[nH]c5ccccc45)NC1=O)C(=O)N[C@@H](CC(=O)O)C(=O)N[C@@H](CO)C(=O)N[C@@H](CCC(=O)O)C(=O)N[C@@H](CCCNC(=N)N)C(=O)N[C@@H](CCCCN)C(=O)N3)NC(=O)[C@H](C(C)C)NC(=O)[C@H](CCSC)NC(=O)[C@H](CC(=O)O)NC(=O)[C@H](CCC(=O)O)NC2=O`, the Activity entry in the series with Mus musculus [1] is on record as “Toxic”; in the series on Mus musculus [2], “Toxic”; in the series on Mus musculus [3], “Toxic”; in the series on Mus musculus [4], “Non-toxic”; with Mus musculus [6] it was “Toxic”; in the series on Mus musculus [10], “Toxic”. Also, the Activity result is listed as “Non-toxic” in the series with Mus musculus [12], “Toxic” with Mus musculus [20], “Toxic” with Mus musculus [23] and “Toxic” in the series with Mus musculus [24]. Further, the inhibition result in series [5], in series [7], in series [8], in series [11], in series [13] and in series [14] was “inactive” throughout. Also, the inhibition result in [15], in [16] and in series [19] was “inactive” throughout. Besides, the inhibition entry in [9] is “Active”. Also, the inhibition entry in [17] and in series [21] was “Dose-dependent effect” throughout. In addition, the outcome in the series with Gryllus bimaculatus [18] and in the series with Gryllus bimaculatus [22] was Active.

The record behind these values is ChEMBL document CHEMBL3045866, “A novel family of insect-selective peptide neurotoxins targeting insect large-conductance calcium-activated K+ channels isolated from the venom of the theraphosid spider Eucratoscelus constrictus” (Mol Pharmacol, 2011).
